Experimental data reported in ChEMBL document CHEMBL3826964, “Structure-based design and synthesis of triazole-based macrocyclic inhibitors of norovirus protease: Structural, biochemical, spectroscopic, and antiviral studies” (Eur J Med Chem, 2016).

Experiments:
[1] = Cytotoxicity against human HG23 cells after 72 hrs by CytoTox-96 non-radioactive cytotoxicity assay; format: cell-based; conditions: hg23, 72 h
Norovirus = assay: Antiviral activity against HG23 cells harboring Norovirus replicon assessed as decrease in viral RNA level measured after 48 hrs by qRT-PCR analysis; format: functional, cell-based; conditions: HG23, 48 h
Outline: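 One-day-old HG23 cells (Norwalk virus replicon-bearing) exposed to 1.0–100 μM compound for 48 h; total RNA extracted and norovirus RNA quantified by qRT-PCR, normalized to β-actin. Percent reduction versus mock-treated cells used to calculate EC50; at least two independent experiments.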

Row | SMILES | CC50 [1] [µM] | EC50 (Norovirus) [µM]
1 | O=C[C@@H]1CCC(=O)NCCCCCn2cc(nn2)C[C@H](NC(=O)OCc2ccccc2)C(=O)N[C@@H](CC2CCCCC2)C(=O)N1 | > 100 | 3.8
2 | CC(C)C[C@@H]1NC(=O)[C@@H](NC(=O)OCc2ccccc2)CCCn2cc(nn2)CNC(=O)CC[C@@H](C=O)NC1=O | – | 8.5
3 | CC(C)C[C@@H]1NC(=O)[C@@H](NC(=O)OCc2ccccc2)Cc2cn(nn2)CCCCCCNC(=O)CC[C@@H](C=O)NC1=O | > 100 | 42.1
4 | O=C[C@@H]1CCC(=O)NCCCCCCn2cc(nn2)C[C@H](NC(=O)OCc2ccccc2)C(=O)N[C@@H](Cc2ccccc2)C(=O)N1 | > 100 | 29.5
5 | CC(C)C[C@@H]1NC(=O)[C@@H](NC(=O)OCc2ccccc2)Cc2cn(nn2)CCNC(=O)CC[C@@H](C=O)NC1=O | > 100 | 53.2
6 | CC(C)C[C@@H]1NC(=O)[C@@H](NC(=O)OCc2ccccc2)Cc2cn(nn2)CCCCCNC(=O)CC[C@@H](C=O)NC1=O | > 100 | 6.2
7 | CC(C)C[C@@H]1NC(=O)[C@@H](NC(=O)OCc2ccccc2)Cc2cn(nn2)CCCCNC(=O)CC[C@@H](C=O)NC1=O | > 100 | 46.3
8 | O=C[C@@H]1CCC(=O)NCCCCCCn2cc(nn2)C[C@H](NC(=O)OCc2ccccc2)C(=O)N[C@@H](CC2CCCCC2)C(=O)N1 | > 100 | 88.3
9 | O=C[C@@H]1CCC(=O)NCCCCn2cc(nn2)C[C@H](NC(=O)OCc2ccccc2)C(=O)N[C@@H](CC2CCCCC2)C(=O)N1 | > 100 | 30.5
10 | O=C[C@@H]1CCC(=O)NCCCn2cc(nn2)C[C@H](NC(=O)OCc2ccccc2)C(=O)N[C@@H](CC2CCCCC2)C(=O)N1 | > 100 | 16.1
11 | CC(C)C[C@@H]1NC(=O)[C@@H](NC(=O)OCc2ccccc2)Cc2cn(nn2)CCCNC(=O)CC[C@@H](C=O)NC1=O | > 100 | 81.5
12 | O=C[C@@H]1CCC(=O)NCCn2cc(nn2)C[C@H](NC(=O)OCc2ccccc2)C(=O)N[C@@H](CC2CCCCC2)C(=O)N1 | > 100 | 25.5
